pKd: −log10 of the molar value. Active and inactive are the calls of the source. The calls are words filed in the database; no cut-off is given here.
Experiments:
COS-7 [1] = assay: Inhibition of HIV1 Nef-SH3Hck interaction in COS7 cells at 20 uM after 36 hrs by mammalian two-hybrid assay; assay type: cell-based; conditions: Human immunodeficiency virus 1
Summary of the method: (§1)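 Firefly luciferase reports interaction, Renilla luciferase (from GAL4–SH3Hck construct) normalizes transfection and viability; inhibition from reduced LucFF:LucRN ratio. Dose series 2–32 μM; screening at 20 μM.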

[2] = Binding affinity to HIV1 Nef by isothermal titration calorimetry method; parameters: species or system Human immunodeficiency virus 1
Summary of the method: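 Nef57–205 dialyzed in ITC buffer (20 mM Hepes pH 7.0, 100 mM NaCl, 5% DMSO), 15–25 μM in cell; inhibitor 300–400 μM in same buffer (DMSO 5%) injected 10–15 μl every 300 s at 25°C; heat of dilution into buffer alone subtracted; apparent KD from titration.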

[3] = Toxicity against african green monkey COS7 cells assessed as cell viability upto 100 uM; assay type: cell-based; conditions: chlorocebus aethiops, cos-7
[4] = biological target: T1, DNA-binding protein inhibitor ID-1 (Homo sapiens) (UniProt P41134); assay: Reduction of Id-MyoD interaction in COS7 cells at 32 uM after 36 hrs by mammalian two-hybrid assay; assay type: cell-based; parameters: scale not given: the % may be the effect or the level left; conditions: COS-7
T1 sequence (whole entry): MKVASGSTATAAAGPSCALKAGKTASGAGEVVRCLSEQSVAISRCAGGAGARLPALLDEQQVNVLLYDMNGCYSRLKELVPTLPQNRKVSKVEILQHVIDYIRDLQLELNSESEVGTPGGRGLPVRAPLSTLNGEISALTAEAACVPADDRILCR
Summary of the method: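 Specificity counterscreen: Id–MyoD mammalian two-hybrid in COS7 cells, compounds at 2, 4, 8, 16, 32 μM for 36 h; read-out as normalized firefly:Renilla luciferase ratio.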

COS-7 [5] = assay: Reduction of HIV1 Nef-SH3Hck protein interaction in COS7 cells assessed as reduction of LucFF:LucRN ratio at 32 uM after 36 hrs by mammalian two-hybrid assay; assay type: cell-based; parameters: scale not given: the % may be the effect or the level left; conditions: Human immunodeficiency virus 1; summary of the method: as §1
[6] = system: Human immunodeficiency virus 1; assay: Reduction of HIV1 Nef-SH3Hck protein interaction at 0.1 uM by GST pull-down method
[7] = system: Human immunodeficiency virus 1; assay: Reduction of HIV1 Nef-mediated MHC class 1 down regulation in human PBMC after 3 hrs
[8] = system: Human immunodeficiency virus 1; assay: Reduction in HIV1 Nef-mediated CD4 down regulation in human PBMC after 3 hrs

Row | SMILES | inhibition (COS-7 [1]) [%] | pKd [2] | further results
1 | c1ccc(/C(=N/Nc2nc3ccccc3s2)c2ccccn2)cc1.c1ccc(/C(=N\Nc2nc3ccccc3s2)c2ccccn2)cc1 | 57.2 |  | 
2 | CC(C)(C)c1ccc(OCC(=O)Nc2cccc(C(=O)O)c2)cc1 | 75 | 6.01 | Activity [3]: Non-toxic
3 | CN(C)c1ccc2nc3c(C(=O)O)cc(=O)c(O)c-3oc2c1 | 80.4 | 5.89 | 
4 | O=C(O)CCC(=O)c1ccc2ccc3cccc4ccc1c2c34 | 58.4 |  | 
5 | COc1cc2ccccc2c2cc([N+](=O)[O-])oc12 | 53.8 | 4.96 | 
6 | Cc1cc(OCc2nc(N)nc(N)c2-c2ccc(Cl)c(Cl)c2)ccc1[N+](=O)[O-] | 57.5 |  | 
7 | O=C(O)CCCc1ccc2ccc3ccccc3c2c1 | 63.2 | 5.17 | 
8 | CC(C)(C)c1ccc(OC(=O)Nc2ccc(O)c(C(=O)O)c2)cc1 | 73.4 | 5.74 | Activity [4]: 17%; Activity (COS-7 [5]): 77%; Activity [6]: Active; Activity [7]: Dose-dependent effect; Activity [3]: Non-toxic; Activity [8]: inactive

Source: ChEMBL document CHEMBL1147089, “Protein protein interaction inhibition (2P2I) combining high throughput and virtual screening: Application to the HIV-1 Nef protein” (Proc Natl Acad Sci U S A, 2007)
